ChEMBL document CHEMBL6074625, “Thiazolidine-2,4-dione hybrids as dual alpha-amylase and alpha-glucosidase inhibitors: design, synthesis, in vitro and in vivo anti-diabetic evaluation” (RSC Med Chem, 2024)
Calls of active or inactive are those of the source. The calls are words filed in the database; no cut-off is given here.

How the values were obtained:
Rattus norvegicus [1] = assay: Antidiabetic activity against streptozotocin-induced Wistar rat assessed as change in uric acid level at 10 mg/kg, po administered for 21 days measured on day 35; type: functional, organism-based; settings: time 35.0 day
How it was run: (§1)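 STZ-diabetic Wistar rats in six groups (normal, vehicle 0.5% CMC oral, STZ, STZ + test compounds, STZ + pioglitazone); oral treatment started day 14 after STZ on day 1. Markers measured in serum, pancreatic homogenate or whole blood, as named in each line. Groups compared by one-way ANOVA.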

Rattus norvegicus [2] = assay: Antidiabetic activity against streptozotocin-induced Wistar rat assessed as increase in serum amylase level at 10 mg/kg, po administered for 21 days measured on day 35 by ELISA analysis; type: functional, organism-based; settings: time 35.0 day; how it was run: as §1
Rattus norvegicus [3] = assay: Antidiabetic activity against STZ-induced oxidative stress in Wistar rats model assessed as reduction malondialdehyde level in pancreatic tissue at 10 mg/kg, po administered for 21 days measured on day 35; type: functional, organism-based; settings: time 35.0 day; how it was run: as §1
Rattus norvegicus [4] = assay: Antidiabetic activity against streptozotocin-induced Wistar rat assessed as increase BUN level in serum at 10 mg/kg, po administered for 21 days measured on day 35; type: functional, organism-based; settings: time 35.0 day; how it was run: as §1
PANC-1 [5] = assay: Anti-diabetic activity against high glucose induced human PANC-1 cells assessed as decrease in glucose induced alpha-amylase expression by measuring by measuring minimum fractional index at 5 uM incubated for 23 hrs and measured after 24 hrs by flow cytometric analysis (reference value: 2887 +/- 95.87); type: functional
[6] = target: alpha-glucosidase (Saccharomyces cerevisiae); assay: Inhibition of Saccharomyces cerevisiae alpha-glucosidase using 4-nitrophenyl-alpha-D-glucopyranoside as substrate incubated with compound for 15 to 20 min by absorbance based analysis
INS1 = assay: Cytotoxicity against rat INS1 cells assessed as inhibition of cell viability at upto 100 uM incubated for 24 hrs by MTT assay; type: toxicity, cell-based; settings: ins1, 24 h
How it was run: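 INS-1 MTT run as for PANC-1: 20 × 10³ cells per well in triplicate, 24 h at 37 °C/5% CO₂, then 5–100 μM (7 levels) for another day. MTT (5 mg mL⁻¹ stock) 3 h, centrifugation, DMSO solubilisation 30 min in dark, absorbance at 570 nm.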

Rattus norvegicus [7] = assay: Antidiabetic activity against streptozotocin-induced Wistar rat assessed as increase creatinine level in serum at 10 mg/kg, po administered for 21 days measured on day 35; type: functional, organism-based; settings: time 35.0 day; how it was run: as §1
Rattus norvegicus [8] = organism: Rattus norvegicus; assay: Anti-diabetic activity against STZ-induced diabetic Wistar rat model assessed as increase increase in number of neutrophils level; type: functional, organism-based; how it was run: as §1
PANC-1 [9] = assay: Cytotoxicity against human PANC-1 cells assessed as inhibition of cell viability at upto 100 uM incubated for 24 hrs by MTT assay; type: toxicity, cell-based; settings: panc-1, 24 h
How it was run: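 PANC-1 cells seeded at 9 × 10³ per well, triplicate, 24 h at 37 °C, 5% CO₂. Treated with 5, 10, 20, 40, 60, 80 and 100 μM for another day. MTT (5 mg mL⁻¹ stock) 3 h at 37 °C, plates centrifuged, formazan dissolved in DMSO 30 min dark, A570. Viability compared by one-way ANOVA with Tukey test.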

Rattus norvegicus [10] = organism: Rattus norvegicus; assay: (§2) Anti-diabetic activity in high glucose induced alpha-amylase expression in fasted STZ-induced diabetic Wistar rat model assessed as alpha-glucosidase level in pancreas by measuring minimum fractional index incubated for 23 hrs and measured after 24 hrs by flow cytometric analysis (reference value: 3063 + 149.2); type: functional
Rattus norvegicus [11] = assay: Antioxidant activity in fasted STZ-induced diabetic Wistar rat model assessed as decrease in high glucose induced ROS production in pancreas by measuring minimum fractional index at 10 mg/kg, po administration for 21 days and measured on day 35; type: functional; settings: time 35 day
How it was run: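 Rat pancreas mashed through a 70 μm strainer in FACS buffer. Processed by centrifugation (300 × g and 800 × g, 21 °C), 42% Percoll and 5 min RBC lysis. Cells washed, stained with DCFH-DA, and ROS read on a flow cytometer.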

Rattus norvegicus [12] = assay: Antidiabetic activity against streptozotocin-induced Wistar rat assessed as increase in serum SGOT level at 10 mg/kg, po administered for 21 days measured on day 35; type: functional, organism-based; settings: time 35.0 day; how it was run: as §1
Rattus norvegicus [13] = assay: Antidiabetic activity against STZ-induced oxidative stress in Wistar rats model assessed as increase in SOD level in pancreatic tissue at 10 mg/kg, po administered for 21 days measured on day 35 by absorbance based UV-spectroscopic analysis; settings: time 35.0 day
Rattus norvegicus [14] = organism: Rattus norvegicus; assay: as §2, with “alpha-amylase” for “alpha-glucosidase”, “2590” for “3063”, “199.74)” for “149.2)”; type: functional
[15] = Toxicity against STZ-induced diabetic Wistar rat model assessed as body weight loss at 10 mg/kg, po measured on day 14; type: organism-based; settings: in vivo, 336 h, time 14 day
How it was run: (§3)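 STZ given on day 1; oral treatment started day 14, with vehicle 0.5% CMC in controls. Six groups: normal, vehicle, STZ, STZ + two test compounds, STZ + pioglitazone. Blood glucose (tail puncture, glucometer) and body weight recorded on days 1, 4, 14 and 35. One-way ANOVA.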

Rattus norvegicus [16] = assay: Antidiabetic activity against streptozotocin-induced Wistar rat assessed as increase in PPAR-gamma level at 10 mg/kg, po administered for 21 days measured on day 35 by ELISA analysis; type: functional, organism-based; settings: time 35.0 day; how it was run: as §1
Rattus norvegicus [17] = assay: Anti-diabetic activity against in streptozotocin-induced diabetic Wistar rat model assessed as reduction in blood glucose level at 10 mg/kg, po administered for 21 days measured on day 35 by tail puncture method; type: functional, organism-based; settings: time 35.0 day; how it was run: as §3
Rattus norvegicus [18] = organism: Rattus norvegicus; assay: Anti-diabetic activity against STZ-induced diabetic Wistar rat model assessed as increase increase in number of white blood cell count level; type: functional, organism-based; how it was run: as §1
Rattus norvegicus [19] = assay: Antidiabetic activity against streptozotocin-induced Wistar rat assessed as increase in serum SGPT level at 10 mg/kg, po administered for 21 days measured on day 35; type: functional, organism-based; settings: time 35.0 day; how it was run: as §1
Rattus norvegicus [20] = organism: Rattus norvegicus; assay: Anti-diabetic activity against STZ-induced diabetic Wistar rat model assessed as increase increase in number of lymphocytes level; type: functional, organism-based; how it was run: as §1
Rattus norvegicus [21] = assay: Anti-diabetic activity against in streptozotocin-induced diabetic Wistar rat model assessed as reduction in blood glucose level at 10 mg/kg, po administered as single dose and measured upto 120 min by oral glucose tolerance test; type: functional, organism-based
How it was run: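 Wistar rats fasted 16 h, given a single oral 10 mg kg⁻¹ dose, then oral glucose 2 g kg⁻¹ immediately. Blood glucose taken by tail puncture with a glucometer at 0, 15, 30, 60, 90 and 120 min. Groups compared by ANOVA.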

Rattus norvegicus [22] = assay: Antidiabetic activity against STZ-induced oxidative stress in Wistar rats model assessed as increase GSH serum level at 10 mg/kg, po administered for 21 days measured on day 35 by absorbance based UV-spectroscopic analysis; type: functional, organism-based; settings: time 35.0 day; how it was run: as §1
Rattus norvegicus [23] = organism: Rattus norvegicus; assay: Anti-inflammatory activity in STZ-induced diabetic Wistar rat model assessed as […] level in serum by ELISA method; type: functional, organism-based; how it was run: as §1
Rattus norvegicus [24] = organism: Rattus norvegicus; assay: Anti-diabetic activity against STZ-induced diabetic Wistar rat model assessed as increase increase in number of monocytes level; type: functional, organism-based; how it was run: as §1
Rattus norvegicus [25] = organism: Rattus norvegicus; assay: Anti-diabetic activity against STZ-induced diabetic Wistar rat model assessed as increase increase in number of basophils level; type: functional, organism-based; how it was run: as §1
Rattus norvegicus [26] = assay: Antidiabetic activity against streptozotocin-induced Wistar rat assessed as decrease in total cholesterol at 10 mg/kg, po administered for 21 days measured on day 35; type: functional, organism-based; settings: time 35.0 day; how it was run: as §1
Rattus norvegicus [27] = organism: Rattus norvegicus; assay: Anti-diabetic activity against STZ-induced diabetic Wistar rat model assessed as increase increase in number of total red blood cell count level; type: functional, organism-based; how it was run: as §1
PANC-1 [28] = assay: Inhibition of high glucose induced alpha-amylase expressed in human PANC-1 cells assessed as decrease alpha-glucosidase level by measuring minimum fractional index incubated for 23 hrs and measured after 24 hrs by flow cytometric analysis; type: functional, cell-based

Compound	Activity (Rattus norvegicus [1])	Activity (Rattus norvegicus [2])	Activity (Rattus norvegicus [3])	Activity (Rattus norvegicus [4])	Activity_index (PANC-1 [5])	IC50 [6] [µM]	Activity (INS1)	Activity (Rattus norvegicus [7])	Activity (Rattus norvegicus [8])	Activity (PANC-1 [9])	Activity index (Rattus norvegicus [10])	Activity_index (Rattus norvegicus [11])	Activity (Rattus norvegicus [12])	Activity (Rattus norvegicus [13])	Activity index (Rattus norvegicus [14])	Activity [15]	Activity (Rattus norvegicus [16])	Activity (Rattus norvegicus [17])	Activity (Rattus norvegicus [18])	Activity (Rattus norvegicus [19])	also measured
C=CCOc1ccc(/C=C2\SC(=O)N(Cc3cccc([N+](=O)[O-])c3)C2=O)cc1OCC	Active	inactive	Active	Active	797	9.8	Non-toxic	Active	Active	Non-toxic	132	674	Active	Active	676	Toxic	Active	Active	Active	Active	Activity (Rattus norvegicus [20]): Active; Activity (Rattus norvegicus [21]): Active; Activity (Rattus norvegicus [22]): Active; Activity (Rattus norvegicus [23]): Active; Activity (Rattus norvegicus [24]): Active; Activity (Rattus norvegicus [25]): Active; Activity (Rattus norvegicus [26]): Active; Activity (Rattus norvegicus [27]): Active; Activity (PANC-1 [28]): Dose-dependent-effect
C#CCOc1ccc(/C=C2\SC(=O)N(Cc3cccc([N+](=O)[O-])c3)C2=O)cc1OCC	Active	inactive	Active	Active	109	5.15	Non-toxic	Active	Active	Non-toxic	2540	164	Active	Active	2250	Toxic	Active	Active	Active	Active	Activity (Rattus norvegicus [20]): Active; Activity (Rattus norvegicus [21]): Active; Activity (Rattus norvegicus [22]): Active; Activity (Rattus norvegicus [23]): Active; Activity (Rattus norvegicus [24]): Active; Activity (Rattus norvegicus [25]): Active; Activity (Rattus norvegicus [26]): Active; Activity (Rattus norvegicus [27]): Active; Activity (PANC-1 [28]): Dose-dependent-effect
